Assay results from ChEMBL document CHEMBL1126631, “Synthesis and biological activities of angiotensin II, Sarilesin, and Sarmesin analogues containing Aze or Pip at position 7” (J Med Chem, 1993).

Target: T1, Angiotensin II receptor (Rattus norvegicus, UniProt P29089+P25095+P35351)
T1 sequence (P29089 whole entry): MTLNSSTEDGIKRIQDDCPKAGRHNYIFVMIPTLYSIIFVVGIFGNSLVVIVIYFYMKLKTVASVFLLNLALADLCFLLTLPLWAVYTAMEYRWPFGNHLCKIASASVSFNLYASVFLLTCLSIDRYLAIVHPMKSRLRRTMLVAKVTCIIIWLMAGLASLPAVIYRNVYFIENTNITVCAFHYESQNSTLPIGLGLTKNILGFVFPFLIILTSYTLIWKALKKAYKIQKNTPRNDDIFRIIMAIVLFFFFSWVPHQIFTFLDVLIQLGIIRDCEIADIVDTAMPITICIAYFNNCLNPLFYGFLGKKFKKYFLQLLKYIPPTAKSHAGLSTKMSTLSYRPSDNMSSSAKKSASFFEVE
T1 sequence (P25095 whole entry): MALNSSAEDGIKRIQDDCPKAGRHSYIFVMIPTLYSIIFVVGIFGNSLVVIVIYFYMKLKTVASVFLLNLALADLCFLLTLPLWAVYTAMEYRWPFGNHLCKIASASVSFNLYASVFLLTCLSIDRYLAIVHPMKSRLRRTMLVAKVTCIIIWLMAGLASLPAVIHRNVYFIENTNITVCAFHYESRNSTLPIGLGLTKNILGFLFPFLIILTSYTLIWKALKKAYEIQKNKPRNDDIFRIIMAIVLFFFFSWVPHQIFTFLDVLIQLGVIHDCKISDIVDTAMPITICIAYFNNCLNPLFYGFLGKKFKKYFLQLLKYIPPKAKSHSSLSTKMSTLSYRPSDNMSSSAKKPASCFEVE
T1 sequence (P35351 whole entry): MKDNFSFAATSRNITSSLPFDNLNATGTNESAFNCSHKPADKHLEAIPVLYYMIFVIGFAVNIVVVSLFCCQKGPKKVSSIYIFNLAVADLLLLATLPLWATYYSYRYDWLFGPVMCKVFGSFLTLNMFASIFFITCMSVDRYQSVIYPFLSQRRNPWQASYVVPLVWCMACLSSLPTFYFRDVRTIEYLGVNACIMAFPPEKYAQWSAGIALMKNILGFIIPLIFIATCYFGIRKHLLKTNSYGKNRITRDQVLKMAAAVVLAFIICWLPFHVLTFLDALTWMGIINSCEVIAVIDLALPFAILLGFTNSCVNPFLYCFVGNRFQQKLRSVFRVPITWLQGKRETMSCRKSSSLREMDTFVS
Assay: Antagonistic activity (pA2) was determined as the negative logarithm of the concentration required to reduce the response to an EC50 dose of ANG II to the response to half the EC50.
Type: functional
Summary of the method: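 Isolated uterine horns (defatted) from diethylstilbestrol-primed virgin Sprague–Dawley rats (150–250 g), held under 1-g tension in a 3-mL bath of 150 mM NaCl, 5.6 mM KCl, 0.18 mM NaHCO3, 1.4 mM glucose, pH 7.0, oxygenated. Isotonic contractions recorded. Human ANGII as standard; values are means of the stated number of experiments.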

Structure (SMILES)	pA2
CC[C@H](C)[C@H](NC(=O)[C@H](Cc1ccc(OC)cc1)NC(=O)[C@@H](NC(=O)[C@H](CCCN=C(N)N)NC(=O)CNC)C(C)C)C(=O)N[C@@H](Cc1c[nH]cn1)C(=O)N1CCCC[C@H]1C(=O)N[C@@H](Cc1ccccc1)C(=O)O	6.5
CC[C@H](C)[C@H](NC(=O)[C@@H]1CCCCN1C(=O)[C@H](Cc1c[nH]cn1)NC(=O)[C@@H](NC(=O)[C@H](Cc1ccc(O)cc1)NC(=O)[C@@H](NC(=O)[C@H](CCCN=C(N)N)NC(=O)C(C)(C)N)C(C)C)[C@@H](C)CC)C(=O)O	7.6
CC[C@H](C)[C@H](NC(=O)[C@H](Cc1ccc(OC)cc1)NC(=O)[C@@H](NC(=O)[C@H](CCCN=C(N)N)NC(=O)CNC)C(C)C)C(=O)N[C@@H](Cc1c[nH]cn1)C(=O)N1CCC[C@H]1C(=O)N[C@@H](Cc1ccccc1)C(=O)O	7.7
CC[C@H](C)[C@H](NC(=O)[C@H](Cc1ccc(OC)cc1)NC(=O)[C@@H](NC(=O)[C@H](CCCN=C(N)N)NC(=O)CNC)C(C)C)C(=O)N[C@@H](Cc1c[nH]cn1)C(=O)N1CC[C@H]1C(=O)N[C@@H](Cc1ccccc1)C(=O)O	7.4
CC[C@H](C)[C@H](NC(=O)[C@H](Cc1ccc(OC)cc1)NC(=O)[C@@H](NC(=O)[C@@H](N)CCCN=C(N)N)C(C)C)C(=O)N[C@@H](Cc1c[nH]cn1)C(=O)N1CC[C@H]1C(=O)N[C@@H](Cc1ccccc1)C(=O)O	< 5
CC[C@H](C)[C@H](NC(=O)[C@@H]1CCCCN1C(=O)[C@H](Cc1c[nH]cn1)NC(=O)[C@@H](NC(=O)[C@H](Cc1ccc(O)cc1)NC(=O)[C@@H](NC(=O)[C@H](CCCN=C(N)N)NC(=O)CNC)C(C)C)[C@@H](C)CC)C(=O)O	8.3
CC[C@H](C)[C@H](NC(=O)[C@H](Cc1ccc(OC)cc1)NC(=O)[C@@H](NC(=O)[C@@H](N)CCCN=C(N)N)C(C)C)C(=O)N[C@@H](Cc1c[nH]cn1)C(=O)N1CCCC[C@H]1C(=O)N[C@@H](Cc1ccccc1)C(=O)O	< 5
CC[C@H](C)[C@H](NC(=O)[C@@H]1CCN1C(=O)[C@H](Cc1c[nH]cn1)NC(=O)[C@@H](NC(=O)[C@H](Cc1ccc(O)cc1)NC(=O)[C@@H](NC(=O)[C@H](CCCN=C(N)N)NC(=O)C(C)(C)N)C(C)C)[C@@H](C)CC)C(=O)O	7.1
CC[C@H](C)[C@H](NC(=O)[C@@H]1CCN1C(=O)[C@H](Cc1c[nH]cn1)NC(=O)[C@@H](NC(=O)[C@H](Cc1ccc(O)cc1)NC(=O)[C@@H](NC(=O)[C@H](CCCN=C(N)N)NC(=O)CNC)C(C)C)[C@@H](C)CC)C(=O)O	7.9

Target: Angiotensin II receptor (Rattus norvegicus) (UniProt P29089+P25095+P35351)
Assay: Evaluated for its agonistic activity using rat uterus bioassay in Dawley rats (% of ANG II)
Type: functional, tissue-based
Summary of the method: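 Defatted uterine horns from diethylstilbestrol-primed virgin Sprague–Dawley rats (150–250 g), suspended under 1-g tension in a 3-mL oxygenated bath (150 mM NaCl, 5.6 mM KCl, 0.18 mM NaHCO3, 1.4 mM glucose, pH 7.0). Isotonic contractions recorded; activity found by matching the response to an equivalent human ANGII response. Values are means of the stated number of experiments.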

Structure (SMILES)	Agonist activity
CC[C@H](C)[C@H](NC(=O)[C@@H]1CCCN1C(=O)[C@H](Cc1c[nH]cn1)NC(=O)[C@@H](NC(=O)[C@H](Cc1ccc(O)cc1)NC(=O)[C@@H](NC(=O)[C@H](CCCN=C(N)N)NC(=O)CNC)C(C)C)[C@@H](C)CC)C(=O)O	0.1
CC[C@H](C)[C@H](NC(=O)[C@H](Cc1ccc(O)cc1)NC(=O)[C@@H](NC(=O)[C@H](CCCN=C(N)N)NC(=O)CNC)C(C)C)C(=O)N[C@@H](Cc1c[nH]cn1)C(=O)N1CCCC[C@@H]1C(=O)N[C@@H](Cc1ccccc1)C(=O)O	184
CC[C@H](C)[C@H](NC(=O)[C@H](Cc1ccc(O)cc1)NC(=O)[C@@H](NC(=O)[C@@H](N)CCCN=C(N)N)C(C)C)C(=O)N[C@@H](Cc1c[nH]cn1)C(=O)N1CCC1C(=O)N[C@@H](Cc1ccccc1)C(=O)O (stereo not given in full)	35
CC[C@@H](C)[C@H](NC(=O)C1CCN1C(=O)[C@H](Cc1c[nH]cn1)NC(=O)[C@@H](NC(=O)[C@H](Cc1ccc(O)cc1)NC(=O)[C@@H](NC(=O)[C@H](CCCN=C(N)N)NC(=O)CNC)C(C)C)[C@@H](C)CC)C(=O)O (stereo not given in full)	< 0.1
CC[C@H](C)[C@H](NC(=O)[C@H](Cc1ccc(O)cc1)NC(=O)[C@@H](NC(=O)[C@H](CCCN=C(N)N)NC(=O)CNC)C(C)C)C(=O)N[C@@H](Cc1c[nH]cn1)C(=O)N1CCC[C@H]1C(=O)N[C@@H](Cc1ccccc1)C(=O)O	160
CC[C@H](C)[C@H](NC(=O)[C@H](Cc1ccc(O)cc1)NC(=O)[C@@H](NC(=O)[C@H](CCCN=C(N)N)NC(=O)C(C)(C)N)C(C)C)C(=O)N[C@@H](Cc1c[nH]cn1)C(=O)N1CCCC[C@@H]1C(=O)N[C@@H](Cc1ccccc1)C(=O)O	65
CC[C@@H](C)[C@H](NC(=O)[C@H]1CCCCN1C(=O)[C@H](Cc1c[nH]cn1)NC(=O)[C@@H](NC(=O)[C@H](Cc1ccc(O)cc1)NC(=O)[C@@H](NC(=O)[C@H](CCCN=C(N)N)NC(=O)C(C)(C)N)C(C)C)[C@@H](C)CC)C(=O)O	< 0.1
CC[C@H](C)[C@H](NC(=O)[C@H](Cc1ccc(O)cc1)NC(=O)[C@@H](NC(=O)[C@H](CCCN=C(N)N)NC(=O)CNC)C(C)C)C(=O)N[C@@H](Cc1c[nH]cn1)C(=O)N1CCC1C(=O)N[C@@H](Cc1ccccc1)C(=O)O (stereo not given in full)	98
CC[C@@H](C)[C@H](NC(=O)C1CCN1C(=O)[C@H](Cc1c[nH]cn1)NC(=O)[C@@H](NC(=O)[C@H](Cc1ccc(O)cc1)NC(=O)[C@@H](NC(=O)[C@H](CCCN=C(N)N)NC(=O)C(C)(C)N)C(C)C)[C@@H](C)CC)C(=O)O (stereo not given in full)	< 0.1
CC[C@H](C)[C@H](NC(=O)[C@H](Cc1ccc(O)cc1)NC(=O)[C@@H](NC(=O)[C@H](CCCN=C(N)N)NC(=O)C(C)(C)N)C(C)C)C(=O)N[C@@H](Cc1c[nH]cn1)C(=O)N1CCC1C(=O)N[C@@H](Cc1ccccc1)C(=O)O (stereo not given in full)	34
CC[C@@H](C)[C@H](NC(=O)[C@H]1CCCCN1C(=O)[C@H](Cc1c[nH]cn1)NC(=O)[C@@H](NC(=O)[C@H](Cc1ccc(O)cc1)NC(=O)[C@@H](NC(=O)[C@H](CCCN=C(N)N)NC(=O)CNC)C(C)C)[C@@H](C)CC)C(=O)O	< 0.1
